The results in this text go back to ChEMBL document CHEMBL3244382, “Structural requirements for antileukemic activity among the naturally occurring and semisynthetic maytansinoids” (J Med Chem, 1978).

The structures appear in SMILES notation. Values after ≈ are worked out from the molar mass of the structure shown. Active and inactive are the calls of the source.

The T/C is the ratio of treated to control.

Data set [1] concerns Mus musculus. Put plainly: Toxicity in PS mouse allografted with mouse P388 cells assessed as change in body weight at 200 ug/kg relative to control. The note with it: in vivo, 0.2 mg/kg. Type of data set: organism-based. In outline: (§1)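 P388 (PS) leukemia in mice, 6 mice per dose group. Weight change is the difference in grams between treated and control animals. Survivors are recorded on toxicity day, normally 4 days after the first injection.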

For data set [2], the system named is Mus musculus. Put plainly: Toxicity in PS mouse allografted with mouse P388 cells assessed as change in body weight at 100 ug/kg relative to control. Format: organism-based. As to conditions: in vivo, 0.1 mg/kg. In outline:
as §1

For data set [3], the system named is Mus musculus. Put plainly: Toxicity in PS mouse allografted with mouse P388 cells assessed as survival at 400 ug/kg after 4 days. Format: organism-based. The note with it: in vivo, 0.4 mg/kg, 96 h. In outline:
(§2)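 PS (P388) leukemic mice, six started per dose group. Toxicity scored as survivors on the toxicity day over the number of mice started. The toxicity day is normally 4 days after the first injection.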

In data set [4] the test system is Mus musculus. The data set is described as follows: Toxicity in PS mouse allografted with mouse P388 cells assessed as change in body weight at 50 ug/kg relative to control. The note with it: in vivo, 0.05 mg/kg. Format: organism-based. In outline:
as §1

Data set [5] deals with P388. Put plainly: Antitumor activity against mouse P388 cells allografted in PS mouse assessed as median survival time at 50 ug/kg relative to control. Type of data set: functional. In outline: (§3)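 P388 leukemia (PS) in mice, six mice started per dose group. Read-out is T/C: median survival time of the treated group divided by that of the untreated control group, expressed as a percent. The NIH protocol counts a compound as active when T/C > 125%.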

The next data set concerns the target Tubulin (Homo sapiens) (UniProt P68371+Q9H4B7+P0DPH7+P68366+Q13509+Q71U36+P04350+Q3ZCM7+P07437+P68363+Q9BQE3+Q6PEY2+Q13885+Q9BVA1+Q9BUF5). The data set is described as follows: Inhibition of brain tubulin polymerization (unknown origin) at 37 degC by spectrophotometry.
Data set [6] relates to Mus musculus. Put plainly: Toxicity in PS mouse allografted with mouse P388 cells assessed as survival at 50 ug/kg after 4 days. Type of data set: organism-based. As to conditions: in vivo, 0.05 mg/kg, 96 h. In outline:
as §2

For data set [7], the system named is Mus musculus. Put plainly: Toxicity in PS mouse allografted with mouse P388 cells assessed as survival at 200 ug/kg after 4 days. The note with it: in vivo, 0.2 mg/kg, 96 h. Type of data set: organism-based. In outline: as §2
Data set [8] has as its system Mus musculus. Put plainly: Toxicity in PS mouse allografted with mouse P388 cells assessed as survival at 100 ug/kg after 4 days. Type of data set: organism-based. As to conditions: in vivo, 0.1 mg/kg, 96 h. In outline: as §2
In data set [9] the test system is P388. The data set is described as follows: Antitumor activity against mouse P388 cells allografted in PS mouse assessed as median survival time at 400 ug/kg relative to control. Format: functional. In outline:
as §3

Data set [10] relates to P388. The data set is described as follows: Antitumor activity against mouse P388 cells allografted in PS mouse assessed as median survival time at 100 ug/kg relative to control. Type of data set: functional. In outline:
as §3

For a further data set, the system named is KB. The data set is described as follows: Cytotoxicity against human KB cells. Format: functional. The note with it: read-out: ED50 (the source's name).
In the next data set the test system is Paracentrotus lividus. The data set is described as follows: Antimitotic activity against sea urchin eggs assessed as drug level causing inhibition of mitosis. Format: functional. The note with it: Egg.
Data set [11] deals with P388. The data set is described as follows: Antitumor activity against mouse P388 cells allografted in PS mouse assessed as median survival time at 200 ug/kg relative to control. Type of data set: functional. In outline:
as §3

For data set [12], the system named is Mus musculus. The data set is described as follows: Toxicity in PS mouse allografted with mouse P388 cells assessed as change in body weight at 400 ug/kg relative to control. The note with it: in vivo, 0.4 mg/kg. Type of data set: organism-based. In outline:
as §1

For the compound `CCCS[C@]12C[C@H](OC(=O)N1)[C@@H](C)[C@@H]1O[C@@]1(C)[C@@H](OC(=O)[C@H](C)N(C)C(C)=O)CC(=O)N(C)c1cc(cc(OC)c1Cl)C/C(C)=C/C=C/[C@H]2OC`, the Activity with Mus musculus [1] was 0.1 g; in the data set with Mus musculus [2], 2.8 g; with Mus musculus [3], “Non-toxic”; with Mus musculus [4], -1.3 g; with Mus musculus [6], “Non-toxic”; with Mus musculus [7] it was “Non-toxic”. The Activity result in the data set on Mus musculus [8] is “Non-toxic”; in the data set on Paracentrotus lividus, 1 ×10⁻⁸ mol/L; with Mus musculus [12] it was -0.7 g. For the same compound, the T/C turned out to be 111% in the data set on P388 [5], 114% in the data set on P388 [9], 114% in the data set on P388 [10] and 114% in the data set with P388 [11]. Further, the inhibition entry on Tubulin (Homo sapiens) is “Active”. For the same compound, the EC50 in the data set with KB stood at 0.18 ng/mL (≈ 0.24 nM).

As for `COc1cc2cc(c1Cl)N(C)C(=O)C[C@H](OC(=O)[C@H](C)N(C)C(C)=O)[C@]1(C)O[C@H]1[C@H](C)[C@@H]1C[C@@](OC)(NC(=O)O1)[C@H](OC)/C=C/C=C(\C)C2`, the Activity in the data set on Mus musculus [1] is reported as -0.7 g; in the data set with Mus musculus [2], -0.9 g; in the data set with Mus musculus [3], “Non-toxic”; in the data set on Mus musculus [4], -2.3 g; with Mus musculus [6] it was “Non-toxic”; with Mus musculus [7], “Non-toxic”. Moreover, the values for the Activity result in the data set on Mus musculus [8], with Paracentrotus lividus and in the data set with Mus musculus [12] were “Non-toxic”, 1 ×10⁻⁸ mol/L and -0.9 g, respectively. The T/C was found to be 101% in the data set with P388 [5], 139% in the data set on P388 [9], 104% in the data set with P388 [10] and 93% in the data set with P388 [11]. Further, on Tubulin (Homo sapiens), the inhibition result is “Active”. For the same compound, the EC50 in the data set on KB was 0.19 ng/mL (≈ 0.269 nM).

On to `CCO[C@]12C[C@H](OC(=O)N1)[C@@H](C)[C@@H]1O[C@@]1(C)[C@@H](OC(=O)[C@H](C)N(C)C(=O)C(C)C)CC(=O)N(C)c1cc(cc(OC)c1Cl)C/C(C)=C/C=C/[C@H]2OC`, for which the Activity is given as 0.3 g in the data set on Mus musculus [1]; 3.4 g in the data set with Mus musculus [2]; “Non-toxic” in the data set on Mus musculus [3]; 1.3 g in the data set with Mus musculus [4]; “Non-toxic” in the data set on Mus musculus [6]; “Non-toxic” in the data set with Mus musculus [7]. The Activity result with Mus musculus [8] was “Non-toxic”; with Paracentrotus lividus, 1 ×10⁻⁷ mol/L; in the data set with Mus musculus [12], -0.9 g. In addition, the T/C in the data set on P388 [5] is given as 100%; in the data set with P388 [9] it was 149%; with P388 [10] it was 109%; in the data set with P388 [11], 134%. Further, at Tubulin (Homo sapiens), the inhibition result was “Active”. Further, in the data set with KB, the EC50 amounted to 1.2 ng/mL (≈ 1.6 nM).
